Measured values: ChEMBL document CHEMBL3621107, “Ring fusion strategy for synthesis and lead optimization of sulfur-substituted anthra[1,2-c][1,2,5]thiadiazole-6,11-dione derivatives as promising scaffold of antitumor agents” (Eur J Med Chem, 2015)

Experiments:
Format in all cases: functional
SR = assay: Cytotoxicity against human SR cells assessed as cell growth at 10 uM after 48 hrs by SRB assay relative to control; conditions: read-out: Activity
How it was run: (§1)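 NCI-60 one-dose screen run by NCI DTP: each cell line exposed to a single 10 µM dose, and percentage growth recorded against untreated growth.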

NCI-H23 = assay: Cytotoxicity against human NCI-H23 cells assessed as cell growth at 10 uM after 48 hrs by SRB assay relative to control; conditions: NCI-H23, 48 h, read-out: Activity
How it was run: (§2)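 First-stage NCI DTP one-dose screen against the 60 human tumour cell line panel. Compounds were tested at a single 10 μM level, and results are given as growth percentage.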

IGROV-1 = assay: Cytotoxicity against human IGROV1 cells assessed as cell growth at 10 uM after 48 hrs by SRB assay relative to control; conditions: IGROV-1, 48 h, read-out: Activity
How it was run: (§3)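 First-stage NCI-60 screen by the NCI Developmental Therapeutics Program. Each compound was tested once at a single concentration of 10 μM against the 60-cell-line panel. Growth percentage was reported for each cell line.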

SK-MEL-5 = assay: Cytotoxicity against human SK-MEL-5 cells assessed as cell growth at 10 uM after 48 hrs by SRB assay relative to control; conditions: SK-MEL-5, 48 h, read-out: Activity; how it was run: as §2
RPMI-8226 = assay: Cytotoxicity against human RPMI8226 cells assessed as cell growth at 10 uM after 48 hrs by SRB assay relative to control; conditions: RPMI-8226, 48 h, read-out: Activity; how it was run: as §2
UACC-62 = assay: Cytotoxicity against human UACC62 cells assessed as cell growth at 10 uM after 48 hrs by SRB assay relative to control; conditions: UACC-62, 48 h, read-out: Activity; how it was run: as §1
NCI-H460 = assay: Cytotoxicity against human NCI-H460 cells assessed as cell growth at 10 uM after 48 hrs by SRB assay relative to control; conditions: NCI-H460, 48 h, read-out: Activity; how it was run: as §2
SK-MEL-28 = assay: Cytotoxicity against human SK-MEL-28 cells assessed as cell growth at 10 uM after 48 hrs by SRB assay relative to control; conditions: SK-MEL-28, 48 h, read-out: Activity; how it was run: as §2
OVCAR-3 = assay: Cytotoxicity against human OVCAR3 cells assessed as cell growth at 10 uM after 48 hrs by SRB assay relative to control; conditions: OVCAR-3, 48 h, read-out: Activity; how it was run: as §2
U-251 = assay: Cytotoxicity against human U251 cells assessed as cell growth at 10 uM after 48 hrs by SRB assay relative to control; conditions: U-251, 48 h, read-out: Activity; how it was run: as §1
NCI-H322M = assay: Cytotoxicity against human NCI-H322M cells assessed as cell growth at 10 uM after 48 hrs by SRB assay relative to control; conditions: read-out: Activity; how it was run: as §2
COLO 205 = assay: Cytotoxicity against human COLO205 cells assessed as cell growth at 10 uM after 48 hrs by SRB assay relative to control; conditions: COLO 205, 48 h, read-out: Activity; how it was run: as §3
Malme-3M = assay: Cytotoxicity against human MALME-3M cells assessed as cell growth at 10 uM after 48 hrs by SRB assay relative to control; conditions: read-out: Activity; how it was run: as §3
HOP-92 = assay: Cytotoxicity against human HOP92 cells assessed as cell growth at 10 uM after 48 hrs by SRB assay relative to control; conditions: HOP-92, 48 h, read-out: Activity; how it was run: as §3
RXF 393 = assay: Cytotoxicity against human RXF393 cells assessed as cell growth at 10 uM after 48 hrs by SRB assay relative to control; conditions: RXF 393, 48 h, read-out: Activity; how it was run: as §2
MCF7 = assay: Cytotoxicity against human MCF7 cells assessed as cell growth at 10 uM after 48 hrs by SRB assay relative to control; conditions: MCF7, 48 h, read-out: Activity; how it was run: as §3
UO-31 = assay: Cytotoxicity against human UO31 cells assessed as cell growth at 10 uM after 48 hrs by SRB assay relative to control; conditions: UO-31, 48 h, read-out: Activity; how it was run: as §1
HCC 2998 = assay: Cytotoxicity against human HCC2998 cells assessed as cell growth at 10 uM after 48 hrs by SRB assay relative to control; conditions: HCC 2998, 48 h, read-out: Activity; how it was run: as §3
DU-145 = assay: Cytotoxicity against human DU145 cells assessed as cell growth at 10 uM after 48 hrs by SRB assay relative to control; conditions: DU-145, 48 h, read-out: Activity; how it was run: as §3
SF-268 = assay: Cytotoxicity against human SF268 cells assessed as cell growth at 10 uM after 48 hrs by SRB assay relative to control; conditions: SF-268, 48 h, read-out: Activity; how it was run: as §2
CAKI-1 = assay: Cytotoxicity against human Caki1 cells assessed as cell growth at 10 uM after 48 hrs by SRB assay relative to control; conditions: CAKI-1, 48 h, read-out: Activity; how it was run: as §3
HCT-116 = assay: Cytotoxicity against human HCT116 cells assessed as cell growth at 10 uM after 48 hrs by SRB assay relative to control; conditions: HCT-116, 48 h, read-out: Activity; how it was run: as §3
CCRF-CEM = assay: Cytotoxicity against human CCRF-CEM cells assessed as cell growth at 10 uM after 48 hrs by SRB assay relative to control; conditions: read-out: Activity; how it was run: as §3
BT-549 = assay: Cytotoxicity against human BT549 cells assessed as cell growth at 10 uM after 48 hrs by SRB assay relative to control; conditions: BT-549, 48 h, read-out: Activity; how it was run: as §3
SN12C = assay: Cytotoxicity against human SN12C cells assessed as cell growth at 10 uM after 48 hrs by SRB assay relative to control; conditions: read-out: Activity; how it was run: as §2
SNB-75 = assay: Cytotoxicity against human SNB75 cells assessed as cell growth at 10 uM after 48 hrs by SRB assay relative to control; conditions: SNB-75, 48 h, read-out: Activity; how it was run: as §1
OVCAR-8 = assay: Cytotoxicity against human OVCAR8 cells assessed as cell growth at 10 uM after 48 hrs by SRB assay relative to control; conditions: OVCAR-8, 48 h, read-out: Activity; how it was run: as §2
LOX IMVI = assay: Cytotoxicity against human LOXIMVI cells assessed as cell growth at 10 uM after 48 hrs by SRB assay relative to control; conditions: read-out: Activity; how it was run: as §3
OVCAR-4 = assay: Cytotoxicity against human OVCAR4 cells assessed as cell growth at 10 uM after 48 hrs by SRB assay relative to control; conditions: OVCAR-4, 48 h, read-out: Activity; how it was run: as §2
TK-10 = assay: Cytotoxicity against human TK10 cells assessed as cell growth at 10 uM after 48 hrs by SRB assay relative to control; conditions: TK-10, 48 h, read-out: Activity; how it was run: as §1
K562 = assay: Cytotoxicity against human K562 cells assessed as cell growth at 10 uM after 48 hrs by SRB assay relative to control; conditions: K562, 48 h, read-out: Activity; how it was run: as §3

Structure (SMILES): O=C1c2ccccc2C(=O)c2c1cc(SCc1ccccc1)c1nsnc21
- growth at 10 µM (SR): 1.25%
- growth at 10 µM (NCI-H23): 55.3%
- growth at 10 µM (IGROV-1): 43.9%
- growth at 10 µM (SK-MEL-5): 22.5%
- growth at 10 µM (RPMI-8226): 43.2%
- growth at 10 µM (UACC-62): 43.1%
- growth at 10 µM (NCI-H460): 92%
- growth at 10 µM (SK-MEL-28): 95%
- growth at 10 µM (OVCAR-3): 25.3%
- growth at 10 µM (U-251): 30.5%
- growth at 10 µM (NCI-H322M): 98.4%
- growth at 10 µM (COLO 205): 103%
- growth at 10 µM (Malme-3M): 80.8%
- growth at 10 µM (HOP-92): -14.4%
- growth at 10 µM (RXF 393): 68.1%
- growth at 10 µM (MCF7): 56.4%
- growth at 10 µM (UO-31): 73.8%
- growth at 10 µM (HCC 2998): 115%
- growth at 10 µM (DU-145): 82.2%
- growth at 10 µM (SF-268): 56%
- growth at 10 µM (CAKI-1): 73.8%
- growth at 10 µM (HCT-116): 53.1%
- growth at 10 µM (CCRF-CEM): 0.65%
- growth at 10 µM (BT-549): 96.2%
- growth at 10 µM (SN12C): 66.1%
- growth at 10 µM (SNB-75): 39.6%
- growth at 10 µM (OVCAR-8): 6.01%
- growth at 10 µM (LOX IMVI): 7.49%
- growth at 10 µM (OVCAR-4): -68.2%
- growth at 10 µM (TK-10): 130%
- growth at 10 µM (K562): 10.5%
